Paper PMC4285624 (Biochemical pharmacology, 2014)

Experiments:
RPA DBD-A/B = RPA DBD-A/B (Homo sapiens, UniProt P27694); assay: EMSA of RPA DBD-A/B binding to DNA; format: biochemical; conditions: 150 nM DBD-A/B, compounds 25–100 μM
How it was run: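 The RPA181–432 DBD-A/B fragment was expressed in E. coli BL21(DE3) as a SUMO-His6 fusion (0.5 mM IPTG, 3 h, 37 °C). It was Ni-NTA purified, SUMO-cleaved with ULP1, and polished by size exclusion. Protein was preincubated 30 min with compound, then mixed with 2.5 nM 5′-32P 34-base DNA for 5 min at room temperature. Products were run on 6% native gels at 4 °C and quantified by phosphorimager.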

[1] = biological target: Full length, heterotrimeric human RPA (fl-RPA) (Homo sapiens, UniProt P27694); assay: EMSA of full length RPA binding to ssDNA; format: biochemical; conditions: read-out: In vitro IC50, RPA-DNA binding, compounds titrated 1–125 μM
How it was run: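 Recombinant full-length heterotrimeric human RPA (50 nM, E. coli-expressed) was preincubated 30 min with DMSO-dissolved compound (DMSO ≤5%). Bound and free DNA were separated on 6% native gels and quantified by phosphorimager. IC50 came from nonlinear regression; three independent determinations.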

[2] = cited from earlier work
lung cancer cell line = conditions: cited from earlier work
[3] = tested on: peripheral blood lymphocytes; conditions: cited from earlier work

RPA DBD-A/B, sequence (P27694 181-432): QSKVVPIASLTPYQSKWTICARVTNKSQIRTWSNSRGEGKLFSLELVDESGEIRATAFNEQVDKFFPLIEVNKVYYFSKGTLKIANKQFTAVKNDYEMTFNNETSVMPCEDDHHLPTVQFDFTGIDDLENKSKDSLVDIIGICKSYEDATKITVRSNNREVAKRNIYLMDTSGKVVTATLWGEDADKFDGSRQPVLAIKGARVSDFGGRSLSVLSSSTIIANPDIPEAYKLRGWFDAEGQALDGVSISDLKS
Full length, heterotrimeric human RPA (fl-RPA), sequence (P27694 whole entry): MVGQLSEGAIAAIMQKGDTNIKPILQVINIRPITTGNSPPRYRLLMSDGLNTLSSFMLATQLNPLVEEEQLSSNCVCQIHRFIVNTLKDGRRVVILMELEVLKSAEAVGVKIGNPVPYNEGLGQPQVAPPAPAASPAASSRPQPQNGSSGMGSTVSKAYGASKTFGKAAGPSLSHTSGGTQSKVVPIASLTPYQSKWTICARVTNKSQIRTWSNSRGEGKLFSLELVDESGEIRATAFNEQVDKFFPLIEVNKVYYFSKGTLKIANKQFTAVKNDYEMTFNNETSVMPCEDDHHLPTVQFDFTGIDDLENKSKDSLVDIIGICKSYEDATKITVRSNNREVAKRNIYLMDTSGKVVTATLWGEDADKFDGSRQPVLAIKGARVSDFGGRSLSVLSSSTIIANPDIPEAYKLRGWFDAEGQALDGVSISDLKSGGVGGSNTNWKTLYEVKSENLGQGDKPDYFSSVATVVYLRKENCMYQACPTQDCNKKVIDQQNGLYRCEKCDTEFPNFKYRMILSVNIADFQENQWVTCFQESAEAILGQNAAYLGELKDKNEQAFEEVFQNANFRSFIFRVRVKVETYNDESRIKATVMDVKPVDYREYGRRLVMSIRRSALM
Full length, heterotrimeric human RPA (fl-RPA), sequence (P15927 whole entry partner): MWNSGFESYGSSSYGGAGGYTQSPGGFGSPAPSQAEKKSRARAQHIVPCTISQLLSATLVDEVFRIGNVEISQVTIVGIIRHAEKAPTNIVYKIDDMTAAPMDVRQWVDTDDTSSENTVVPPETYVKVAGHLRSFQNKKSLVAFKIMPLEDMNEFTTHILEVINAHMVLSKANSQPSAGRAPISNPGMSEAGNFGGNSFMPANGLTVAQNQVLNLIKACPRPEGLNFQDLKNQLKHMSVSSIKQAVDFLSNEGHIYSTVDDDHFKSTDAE
Full length, heterotrimeric human RPA (fl-RPA), sequence (P35244 whole entry partner): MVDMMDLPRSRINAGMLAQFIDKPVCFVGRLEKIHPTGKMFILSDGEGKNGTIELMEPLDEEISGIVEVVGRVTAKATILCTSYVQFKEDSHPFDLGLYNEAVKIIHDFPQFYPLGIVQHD

SMILES: CCOc1ccc2cc(C3CC(c4ccc(Br)cc4)=NN3C(=O)CCC(=O)O)c(Cl)nc2c1 (stereo not drawn) [TDRL-505]
- inhibition of RPA DBD-A/B-DNA interaction (RPA DBD-A/B): inhibit RPA DBD-A/B-DNA interaction
- IC50 [1]: 38 µM
- cell cycle effect [2]: G1 cell cycle arrest
- synergy with Pt (lung cancer cell line; lung cancer cell line, published data): synergy
- synergy with etoposide (lung cancer cell line; lung cancer cells, flow cytometry based Annexin-PI staining assay): highly synergistic
- cytotoxic effects on peripheral blood lymphocytes [3]: minimal cytotoxic effects
